In brackets after ≈: the same amount, converted by molar mass.

One experiment has as its system P388. Briefly: Cytotoxicity against mouse P388 cells by MTT assay. The experiment is classed as functional. The settings on record: read-out: ED50 (the source's name). An outline of the steps: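 P-388 mouse lymphocytic leukemia cells; viability read by MTT assay, following a previously described procedure.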
(Tetrazolium dyes change colour on reduction, which living cells bring about.)
As to `C=C(CC[C@@H](C)[C@H]1CC[C@H]2[C@@H]3C=CC4=C[C@@H]5OC[C@@]4(C[C@@H]5O)[C@H]3CC[C@]12C)C(C)C`, the EC50 is above 10 µg/mL.
For `C[C@H]1CCC[C@@]2(C)C[C@H]3OO[C@@]12C=C3C(C)(C)O`, the EC50 is above 10 µg/mL.
As to `C=C(C)[C@@]1(OO)CC[C@]2(C)[C@H]3CC[C@@H](C)[C@H]3[C@@H]21`, the EC50 turned out to be 0.3 µg/mL (≈ 1.27 µM).
As for `C=C(CC[C@@H](C)[C@H]1CC[C@H]2[C@@H]3C=CC4=CC=CC[C@]4(CO)[C@H]3CC[C@]12C)C(C)C`, the EC50 was above 10 µg/mL.
In the case of `C[C@H]1CCC[C@@]2(C)C[C@H]3OO[C@@]12C=C3C(C)(C)OO`, the EC50 was found to be 0.2 µg/mL (≈ 0.745 µM).
Same read-out and setting: the value for `C=C(C)[C@@]1(O)CC[C@]2(C)[C@H]3CC[C@@H](C)[C@H]3[C@@H]21` was above 10 µg/mL; that for `C=C(C)[C@H]1[C@@H]2[C@H](C)CC[C@@H]2[C@@]2(C)CC[C@@H]12` was 2.8 µg/mL (≈ 13.7 µM).
The same measure, in the same setting: the value for `C=C(CC[C@@H](C)[C@H]1CC[C@H]2[C@@H]3C[C@H]4OC[C@@]5(CC[C@H](O)C[C@]45O)[C@H]3CC[C@]12C)C(C)C` was above 10 µg/mL.
Still for that read-out and setting: as for `C[C@@H]1CC[C@@H](C(C)(C)O)C[C@]2(C)C1=C[C@H]1O[C@H]12` (relative stereo), the figure is above 10 µg/mL.

A further experiment has as its system HT-29. Briefly: Cytotoxicity against human HT29 cells by MTT assay. It is filed as functional. The settings on record: read-out: ED50 (the source's name). An outline of the steps:
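HT-29 human colon adenocarcinoma cells; viability read by MTT assay, following a previously described procedure.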
Regarding `C=C(CC[C@@H](C)[C@H]1CC[C@H]2[C@@H]3C=CC4=C[C@@H]5OC[C@@]4(C[C@@H]5O)[C@H]3CC[C@]12C)C(C)C`, the EC50 was above 10 µg/mL.
`C[C@H]1CCC[C@@]2(C)C[C@H]3OO[C@@]12C=C3C(C)(C)O`: the EC50 is above 10 µg/mL.
On the same count and under the same terms, as for `C=C(C)[C@@]1(OO)CC[C@]2(C)[C@H]3CC[C@@H](C)[C@H]3[C@@H]21`, the figure is 0.5 µg/mL (≈ 2.12 µM); as for `C=C(CC[C@@H](C)[C@H]1CC[C@H]2[C@@H]3C=CC4=CC=CC[C@]4(CO)[C@H]3CC[C@]12C)C(C)C`, above 10 µg/mL; as for `C[C@H]1CCC[C@@]2(C)C[C@H]3OO[C@@]12C=C3C(C)(C)OO`, 0.4 µg/mL (≈ 1.49 µM).
With `C=C(C)[C@@]1(O)CC[C@]2(C)[C@H]3CC[C@@H](C)[C@H]3[C@@H]21`, the EC50 is above 10 µg/mL.
The same measure, in the same setting: as for `C=C(C)[C@H]1[C@@H]2[C@H](C)CC[C@@H]2[C@@]2(C)CC[C@@H]12`, the figure is 3.2 µg/mL (≈ 15.7 µM).
Still for that read-out and setting: as for `C=C(CC[C@@H](C)[C@H]1CC[C@H]2[C@@H]3C[C@H]4OC[C@@]5(CC[C@H](O)C[C@]45O)[C@H]3CC[C@]12C)C(C)C`, the figure is above 10 µg/mL.
As for `C[C@@H]1CC[C@@H](C(C)(C)O)C[C@]2(C)C1=C[C@H]1O[C@H]12` (relative stereo), the EC50 was above 10 µg/mL.
